Where two headings read alike, the source gives them in different places.
Columns and labels:
PANC-1 and MIA PaCa-2 = conditions: human pancreatic cancer cell lines, cited from earlier work
[1] = tested on: liver and kidney of KSN/Slc nude mice; assay: Histopathological analysis of liver and kidney, tumor-free mice; format: in vivo, mouse; conditions: 10 days treatment
Method in brief: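 Tumor-free KSN/Slc nude mice received saline, test compound or cisplatin for 10 days on the xenograft regimen. Liver and kidney sections were HE-stained for histopathology. Glomerulus area was measured (mean ± SD, n = 15 sections from 3 mice) and compared by one-way ANOVA with Tukey's test.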

[2] = tested on: SAS cells xenograft tumors in KSN/Slc nude mice; assay: Mouse xenograft model, tumor volume; format: in vivo; conditions: 3 µmol/kg cAQ-mBen or 30 µmol/kg CDDP, peritoneally every 2 days for 5 times
Method in brief: (§1)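 SAS cells were inoculated subcutaneously into KSN/Slc nude mice. From day 7 after inoculation (day 0), mice received saline, 3 µmol/kg test compound or 30 µmol/kg cisplatin intraperitoneally every 2 days, 5 times. Tumor volume and body weight were recorded at set points to day 10 (n = 9 control and test, n = 8 cisplatin). Statistics: two-way ANOVA with Tukey's test.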

SAS cells [3] = assay: Annexin V/PI staining; format: cell-based, human; conditions: 5 µM cAQ-mBen or 50 µM CDDP, 24 h
Method in brief: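 SAS cells were exposed for 24 h to 5 µM test compound or to 50 µM cisplatin (positive control), then stained with annexin V-FITC and propidium iodide. Positive cells are expressed as % of total cell number per field. Values are mean ± SD of total apoptotic cells (n = 5), compared by one-way ANOVA with Tukey's test.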

SAS cells [4] = assay: Western blot analysis of caspase-3 and PARP-1 cleavages; format: cell-based, human; conditions: 5 µM cAQ-mBen or 50 µM CDDP, 12 or 24 h
SAS = assay: Cell proliferation assay; format: cell-based, human; conditions: 48 h
[5] = tested on: primary mouse bone marrow cells (BMCs); assay: Cell proliferation assay; format: cell-based; conditions: BMC (normal cells), 48 h
[6] = format: in vivo, mouse; conditions: day 10 of treatment, versus negative control
[7] = Mouse xenograft model, body weight; format: in vivo; conditions: 3 µmol/kg cAQ-mBen or 30 µmol/kg CDDP, every 2 days for 5 times
Method in brief: as §1

Ca9-22 = assay: Cell proliferation assay; format: cell-based, human; conditions: Ca9-22, 48 h
HeLa = assay: Cell proliferation assay; format: cell-based, human; conditions: 48 h

Structure (SMILES): O=C1c2cc(-c3ccc(CN4CCCC4)cc3)c3c4c(cc(NCCN5CCCC5)c(c24)C(=O)N1CCCN1CCOCC1)C(=O)N(CCCN1CCOCC1)C3=O [SOP1812]
- expression of hTERT (PANC-1 and MIA PaCa-2; after 24 h): remained downregulated

Structure (SMILES): N.N.[Cl][Pt][Cl] [CDDP, cis-diamminedichloroplatinum(II)]
- cell arrangement and size of the glomerulus in the kidney [1]: significant condensation of the glomerulus area
- increase in the tumor volume [2]: significantly suppressed
- Anx Alone(%), cells positive for annexin V, % of total cell count, Mean (SAS cells [3]): 24.0%
- PI (%), cells positive for PI signal, % of total cell count, Mean (SAS cells [3]): 18.5%
- digestion of PARP-1 and caspase-3 (SAS cells [4]): observed in a time-dependent manner
- IC50 (SAS): 4300 nM
- IC50 [5]: 1300 nM
- physiological indices of serum (BUN, UA, AST, ALT, CRE, and γ-GTP levels) [6]: substantial increase
- body weight of mice [7]: considerably reduced
- IC50 (Ca9-22): 27700 nM
- IC50 (HeLa): 500 nM

Structure (SMILES): O=C1c2ccc3c4c(c(NCCN5CCCC5)cc(c24)C(=O)N1CCCN1CCOCC1)C(=O)N(CCCN1CCOCC1)C3=O [CM03]
- expression of hTERT (PANC-1 and MIA PaCa-2; after 6 h): remained downregulated
